Laboratory results as given in ChEMBL document CHEMBL1128509, “A novel type of retinoic acid receptor antagonist: synthesis and structure-activity relationships of heterocyclic ring-containing benzoic acid derivatives” (J Med Chem, 1995).
Calls of active or inactive are those of the source. The rule behind the calls is not given here.

Assays:
[1] = The concentration required to inhibit the binding of [3H]ATRA to retinoic acid receptor in human promyelocytic leukemia cells
[2] = test system: HL-60; test: Concentration inhibiting the differentiation-inducing activity of all-trans-retinoic acid (ATRA)(1*10e-8M) in human promyelocytic leukemia cells; format: functional, cell-based
Summary of the method: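 HL-60 cells at 1 × 10^5 cells/mL, 1 mL/well, exposed to ATRA (1.0 × 10^-8 M) plus graded test compound concentrations; 5 days in 5% CO2/air. Cells stained with FITC anti-CD11b, fixed in 0.2% paraformaldehyde, and analysed by flow cytometry for % CD11b-positive cells. IC50 read from activity vs log compound concentration plots; mean of two experiments.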

[3] = Differentiation-inducing activity of the compound. ED1/3 value was obtained from the percentage of the differentiated cells (CD11b-positive cells).; format: functional, Homo sapiens
Summary of the method: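 Human promyelocytic leukemia HL-60 cells were exposed to compound alone and scored for differentiation toward mature granulocytes. The read-out was the percentage of CD11b-positive (differentiated) cells, and ED1/3 was derived from these percentages. Activity was judged at concentrations below 3.0 × 10^-6 M. Values are the mean of two experiments.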

[4] = species: Homo sapiens; test: Differentiation-inducing activity of the compound. ED1/3 value was obtained from the percentage of the differentiated cells (CD11b-positive cells); No activity at concentrations below 3.0e-6M; format: functional

| Structure (SMILES) | IC50 [1] [nM] | IC50 [2] [nM] | ED1/3 [3] [pM] | ED1/3 [4] |
| --- | --- | --- | --- | --- |
| CC1(C)CCC(C)(C)c2cc3c(cc21)CCc1c(-c2ccc(C(=O)O)cc2)cn(Cc2cccs2)c1-3 | 4.5 | 540 |  |  |
| CC1(C)CCC(C)(C)c2cc(-c3cc(-c4ccc(C(=O)O)cc4)[nH]n3)ccc21 | 19 |  | 900 |  |
| CC(C)Oc1cc2c(cc1Cl)CCc1c(-c3ccc(C(=O)O)cc3)cn(Cc3cccnc3)c1-2 | 2.9 | 230 |  |  |
| CC1(C)CCC(C)(C)c2cc3c(ccc4c(-c5ccc(C(=O)O)cc5)cn(Cc5cccnc5)c43)cc21 | 11 | 77 |  |  |
| CC1(C)CCSc2cc3c(cc21)CCc1c(-c2ccc(C(=O)O)cc2)cn(Cc2cccnc2)c1-3 | 13 | 1100 |  |  |
| CC1(C)CCC(C)(C)c2cc3c(cc21)CCc1c(-c2ccc(C(=O)O)cc2)c[nH]c1-3 | 32 | > 3000 |  |  |
| Cn1nc(-c2ccc(C(=O)O)cc2)c2c1-c1cc3c(cc1CC2)C(C)(C)CCC3(C)C | 16 |  |  | inactive |
| CC1(C)CCC(C)(C)c2cc3c(cc21)CCc1c(-c2ccc(C(=O)O)cc2)cn(-c2cnccc2Cl)c1-3 | 3.2 | 490 |  |  |
| Cn1nc2c(c1-c1ccc(C(=O)O)cc1)CCc1cc3c(cc1-2)C(C)(C)CCC3(C)C | 80 |  |  | inactive |
| CC1(C)Cc2c(-c3ccc(C(=O)O)cc3)cn(Cc3cccnc3)c2-c2cc3c(cc21)C(C)(C)CCC3(C)C | > 50 | 1000 |  |  |
| CC1=C(/C=C/C(C)=C/C=C/C(C)=C/C(=O)O)C(C)(C)CCC1 [TRETINOIN] | 0.63 |  | 340 |  |
| CC1(C)CCC(C)(C)c2cc3c(cc21)CCc1c(-c2ccc(C(=O)O)cc2)cn(CCc2ccccn2)c1-3 | 16 | 1300 |  |  |
| CC1(C)CCC(C)(C)c2cc3c(cc21)CCc1c(-c2ccc(C(=O)O)cc2)cn(Cc2ccccc2)c1-3 | 1.2 | 210 |  |  |
| CC1(C)CCOc2cc3c(cc21)CCc1c(-c2ccc(C(=O)O)cc2)cn(Cc2cccnc2)c1-3 | > 50 | 1600 |  |  |
| CC1(C)CCC(C)(C)c2cc3c(cc21)CCc1c(-c2ccc(C(=O)O)cc2)cn(CC24CC5CC(CC(C5)C2)C4)c1-3 | > 50 | > 3000 |  |  |
| Cn1cc(-c2ccc(C(=O)O)cc2)c2c1-c1cc3c(cc1CC2)C(C)(C)CCC3(C)C | > 50 | 200 |  |  |
| CC1(C)CCC(C)(C)c2cc3c(cc21)CCCc1c(-c2ccc(C(=O)O)cc2)cn(Cc2cccnc2)c1-3 | 4.7 | 78 |  |  |
| CC1(C)CCC(C)(C)c2cc3c(cc21)CCc1c(-c2ccc(C(=O)O)cc2)ccnc1-3 | > 50 | > 3000 |  |  |
| CC1(C)CCC(C)(C)c2cc3c(cc21)CCc1c(-c2ccc(C(=O)O)cc2)cn(C2CC2)c1-3 | 14 | 360 |  |  |

| Structure (SMILES) | IC50 [1] [nM] | IC50 [2] [nM] | ED1/3 [3] [pM] | ED1/3 [4] |
| --- | --- | --- | --- | --- |
| COc1cc2c(cc1C(C)C)CCc1c(-c3ccc(C(=O)O)cc3)cn(Cc3cccnc3)c1-2 | 22 | 170 |  |  |
| CC1(C)CCC(C)(C)c2cc3c(cc21)CCc1c(-c2ccc(C(=O)O)cc2)n[nH]c1-3 | 17 |  |  | inactive |
| CC1(C)CCC(C)(C)c2cc3c(cc21)CCc1c(-c2ccc(C(=O)O)cc2)cn(Cc2cccnc2)c1-3 | 0.34 | 4.9 |  |  |
| CC1(C)CCC(C)(C)c2cc3c(cc21)CCc1c(-c2ccc(C(=O)O)cc2)cnnc1-3 | > 50 | > 3000 |  |  |
| CC1(C)CCC(C)(C)c2cc3c(cc21)CCc1c(-c2ccc(C(=O)O)cc2)cn(Cc2ccncc2)c1-3 | 2.3 | 84 |  |  |
| CC1(C)CCC(C)(C)c2cc3c(cc21)OCc1c(-c2ccc(C(=O)O)cc2)cn(Cc2cccnc2)c1-3 | 19 | 100 |  |  |
| COc1ccncc1-n1cc(-c2ccc(C(=O)O)cc2)c2c1-c1cc3c(cc1CC2)C(C)(C)CCC3(C)C | 5.6 | 650 |  |  |
| CC1(C)CCC(C)(C)c2cc3c(cc21)CCc1c(-c2ccc(C(=O)O)cc2)cn(-c2cccnc2)c1-3 | 0.59 | 33 |  |  |
| CC1(C)CCC(C)(C)c2cc3c(cc21)SCc1c(-c2ccc(C(=O)O)cc2)cn(Cc2cccnc2)c1-3 | 0.16 | 5.6 |  |  |
| CC(C)Oc1cc2c(cc1C(C)C)CCc1c(-c3ccc(C(=O)O)cc3)cn(Cc3cccnc3)c1-2 | 0.97 | 69 |  |  |
| CC1(C)CCC(C)(C)c2cc3c(cc21)CCc1c(-c2ccc(C(=O)O)cc2)coc1-3 | > 50 | 300 |  |  |
| CC1(C)CCC(C)(C)c2cc3c(cc21)CCc1c(-c2ccc(C(=O)O)cc2)nn(Cc2ccccc2)c1-3 | 1.5 | 56 |  |  |
| CCCCCn1cc(-c2ccc(C(=O)O)cc2)c2c1-c1cc3c(cc1CC2)C(C)(C)CCC3(C)C | 19 | 520 |  |  |
| CC1(C)CCC(C)(C)c2cc3c(cc21)CCc1c(-c2ccc(C(=O)O)cc2)nn(Cc2cccnc2)c1-3 | 0.91 | 1.3 |  |  |
| CC(C)Oc1cc2c(cc1-c1ccccc1)CCc1c(-c3ccc(C(=O)O)cc3)cn(Cc3cccnc3)c1-2 | 30 | 300 |  |  |
| CC1(C)CCC(C)(C)c2cc3c(cc21)CCc1c(-c2ccc(C(=O)O)cc2)cn(Cc2ccco2)c1-3 | 3.4 | 51 |  |  |
| Cc1cc2c(cc1OC(C)C)-c1c(c(-c3ccc(C(=O)O)cc3)cn1Cc1cccnc1)CC2 | 3.7 | 37 |  |  |
| CC1(C)CCC(C)(C)c2cc3c(cc21)CCc1c(-c2ccc(C(=O)O)cc2)csc1-3 | > 5 | 2400 |  |  |
| CC1(C)CCC(C)(C)c2cc3c(cc21)CCc1c(-c2ccc(C(=O)O)cc2)cn(Cc2ccccn2)c1-3 | 0.14 | 17 |  |  |
